Assay results published in ChEMBL document CHEMBL5653630, “Activation of the p53-MDM4 regulatory axis defines the anti-tumour response to PRMT5 inhibition through its role in regulating cellular splicing” (Sci Rep, 2018).

Tests used:
[1] = test system: Z-138; test: Induction of apoptosis in human Z138 cells assessed as early apoptotic cells incubated for 6 days by annexin-V/FITC propidium iodide staining based flow cytometry analysis; assay type: functional, cell-based; conditions: dose 200.0 nM, time 6.0 day
[2] = test system: MCF7; test: Antiproliferative activity against human MCF7 cells assessed as cell growth inhibition incubated for 6 days by celltiter-glo assay; assay type: functional; conditions: MCF7, 144 h, time 6 day
Procedure, shortened: (§1)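 Cells seeded in 384-well plates at an optimized density and held 24 h. CellTiter-Glo luminescence read at Day 0 and Day 6. Four-parameter fit. gIC50 = midpoint of the growth window between DMSO and T0. Curves required ≥1.5 population doublings.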

[3] = test system: U-937; test: Antiproliferative activity against human U-937 cells assessed as cell growth inhibition incubated for 6 days by celltiter-glo assay; assay type: functional; conditions: U-937, 144 h, time 6 day; procedure, shortened: as §1
[4] = test system: MEG-01; test: Antiproliferative activity against human MEG-01 cells assessed as cell growth inhibition incubated for 10 days; assay type: functional; conditions: MEG-01, 240 h, time 10 day
[5] = test system: SW480; test: Antiproliferative activity against human SW480 cells assessed as cell growth inhibition incubated for 10 days; assay type: functional; conditions: SW480, 240 h, time 10 day
[6] = test system: RL95-2; test: Antiproliferative activity against human RL95-2 cells assessed as cell growth inhibition incubated for 10 days; assay type: functional; conditions: RL95-2, 240 h, time 10 day
[7] = test system: U138-MG; test: Antiproliferative activity against human U138-MG cells assessed as cell growth inhibition incubated for 10 days; assay type: functional; conditions: 240 h, time 10 day
[8] = test system: L-428; test: Antiproliferative activity against human L-428 cells assessed as cell growth inhibition incubated for 10 days; assay type: functional; conditions: L-428, 240 h, time 10 day
[9] = test system: G-402; test: Antiproliferative activity against human G-402 cells assessed as cell growth inhibition incubated for 10 days; assay type: functional; conditions: G-402, 240 h, time 10 day
Procedure, shortened: (§2)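 Outsourced panel run in 384-well plates. Cells were grown in RPMI-1640/10% FBS or a special medium at 37°C, 5% CO2. Compound was added 24 h after seeding as a 10-point, 3.16-fold series in 0.1% DMSO. Medium was refreshed and cells re-dosed at 168 h, with a time-zero plate kept. At 240 h cells were fixed, nuclei stained and imaged. gIC50 is growth midway between untreated and time zero, from a 4-parameter fit.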

[10] = test system: A498; test: Antiproliferative activity against human A498 cells assessed as cell growth inhibition incubated for 10 days; assay type: functional; conditions: A498, 240 h, time 10 day
Procedure, shortened: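 Cells kept in RPMI-1640 with 10% FBS, 2 mM L-alanyl-L-glutamine and 1 mM Na pyruvate (or a special medium) at 37°C, 5% CO2. Compound added 24 h after seeding, 10 concentrations in 3.16-fold dilution, 0.1% DMSO final. Medium replaced and cells re-dosed at 168 h; 240 h incubation. Nuclei fixed, dye-stained and imaged. gIC50 = growth midway between untreated and time-zero cell counts, from a 4-parameter fit.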

[11] = test system: HepG2; test: Antiproliferative activity against human HepG2 cells assessed as cell growth inhibition incubated for 10 days; assay type: functional; conditions: HepG2, 240 h, time 10 day; procedure, shortened: as §2
[12] = test system: SK-MEL-1; test: Antiproliferative activity against human SK-MEL-1 cells assessed as cell growth inhibition incubated for 10 days; assay type: functional; conditions: SK-MEL-1, 240 h, time 10 day
[13] = test system: RPMI-7951; test: Antiproliferative activity against human RPMI-7951 cells assessed as cell growth inhibition incubated for 10 days; assay type: functional; conditions: RPMI-7951, 240 h, time 10 day
[14] = test system: CRO-AP2; test: Antiproliferative activity against human CRO-AP2 cells assessed as cell growth inhibition incubated for 10 days; assay type: functional; conditions: CRO-AP2, 240 h, time 10 day; procedure, shortened: as §2
[15] = test system: SW684; test: Antiproliferative activity against human SW684 cells assessed as cell growth inhibition incubated for 10 days; assay type: functional; conditions: SW684, 240 h, time 10 day
[16] = test system: DMS-114; test: Antiproliferative activity against human DMS-114 cells assessed as cell growth inhibition incubated for 10 days; assay type: functional; conditions: DMS-114, 240 h, time 10 day; procedure, shortened: as §2
[17] = test system: NCI-H446; test: Antiproliferative activity against human NCI-H446 cells assessed as cell growth inhibition incubated for 10 days; assay type: functional; conditions: NCI-H446, 240 h, time 10 day
[18] = test system: J-RT3-T3-5; test: Antiproliferative activity against human J-RT3-T3-5 cells assessed as cell growth inhibition incubated for 10 days; assay type: functional; conditions: J-RT3-T3-5, 240 h, time 10 day
Procedure, shortened: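 Eurofins-panel 10-day assay in 384-well plates. Cells grown in RPMI-1640 with 10% FBS, 2 mM L-alanyl-L-glutamine and 1mM Na pyruvate, or a special medium, at 37°C in 5% CO₂. Compound added 24 h after seeding, 10-point 3.16-fold series in 0.1% DMSO. Medium replaced and compound re-dosed at 168 h. Nuclei fixed and stained after 240 h, then imaged to give a relative cell count. gIC50 is the concentration giving growth midway between untreated and time-zero counts, from a 4-parameter fit.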

CC(=O)N1CCC(Nc2cc(C(=O)NC[C@H](O)CN3CCc4ccccc4C3)ncn2)CC1 [PEMRAMETOSTAT]
Activity [1]: Dose-Dependent Effect

O=C(NC[C@H](O)CN1CCc2ccccc2C1)c1ccnc(NC2CCC2)c1
GI50 [2]: 0.215 µM
GI50 [3]: 0.049 µM
GI50 [4]: 10 µM
GI50 [5]: 0.413 µM
GI50 [6]: 0.218 µM
GI50 [7]: 0.0433 µM
GI50 [8]: 0.33 µM
GI50 [9]: 0.0997 µM
GI50 [10]: 0.0507 µM
GI50 [11]: 0.214 µM
GI50 [12]: 0.0387 µM
GI50 [13]: 0.0442 µM
GI50 [14]: 0.25 µM
GI50 [15]: 1.17 µM
GI50 [16]: 1.01 µM
GI50 [17]: 0.57 µM
GI50 [18]: 0.0432 µM
